This is an account of results in PubChem BioAssay.

SMILES strings stand for the structures. Calls of active or inactive are those of the source.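 How the source made its calls, unless noted: active means fluorescence slope higher than the sample average by over 3 SD (cut at about -0.22 in these data, passing the limit was not always enough); inactive means the rest.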

Experiment [1] in a line: inhibitors of TNFa-induced NFkB p65 translocation, primary screen, imaging, HUVEC, MLSMR starter and 10KST1 sets (AID 438;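 active means inhibition above 20% together with a positive visual image hit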;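 further: compound added about 3h40 before a 20 min TNFalpha stimulation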;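 on inhibition: signal is the nuclear over cytoplasmic p65 intensity ratio per well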). The note with it: HUVEC TNFa-induced p65 nuclear translocation; cell count: measured here: nuclei count (cytotoxicity indicator), at 2.08 µM; inhibition: at 2 µM, stronger effect = higher value, 0% TNFa-plus-vehicle, 100% no-TNFa wells.
Experiment [2] is described as follows: inhibitors of mutant huntingtin aggregation, primary screen, imaging, exon1htt(103Q)mCFP cells, high-content imaging (AID 483;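 active means visual image review flags a hit and inhibition of aggregation exceeds 20%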;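 further: compound exposure lasted 3 days before fixation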;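 on nuclei count: percent of the per-plate median nuclei count of sample wells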). To be noted: exon1htt(103Q)mCFP cell line, aggregate imaging, at 2 µM; inhibition of aggregation: stronger effect = higher value; nuclei count: measured here: cell count, toxicity.
Experiment [3] can be described thus: inhibitors of E-selectin induction by TNFa, primary screen, imaging, HUVEC, immunofluorescence, MLSMR starter and 10KST1 sets (AID 487;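 active means visually confirmed hit in the image check and inhibition above 20%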;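 on inhibition: signal is fraction of cell area covered by stained E-selectin grains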;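 on nuclei count: 100% = median nuclei count of all wells on the same plate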). The note with it: HUVEC TNFalpha-induced E-selectin immunofluorescence imaging, at 2 µM; inhibition: stronger effect = higher value; nuclei count: measured here: cell number, toxicity.
Experiment [4] concerns the target Voltage-gated potassium channel subunit beta-2 (Rattus norvegicus) (UniProt P62483). As to the kind of experiment: KvBeta enzyme negative modulators, primary screen, biochemical, NADPH fluorescence (AID 622).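 Further: slope of raw intensity against log time taken from 70 to 1610 s.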 The note with it: recombinant KvBeta, 4-cyanobenzaldehyde reduction, at 10 µM, stronger effect = higher value.
The target is the same in experiment [5]. As to the kind of experiment: KvBeta positive modulators, primary screen, biochemical, NADPH fluorescence (AID 623;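 active means NADPH fluorescence slope more negative than the mean of all samples by about 3 SD, 99.7% confidence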;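 further: fluorescence intensity change per second fitted from 20 to 320 s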). To be noted: Recombinant KvBeta, NADPH fluorescence decrease slope, 10 min; at 10 µM; stronger effect = lower value.
The target of experiment [6] is Muscarinic acetylcholine receptor M4 (Homo sapiens) (UniProt P08173). The experiment in a line: compounds altering M4/GIRK thallium flux, either direction, primary screen, M4 allosteric agonist project, cell-based, HEK293 M4/GIRK, BTC-AM (AID 625;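 active means fluorescence slope after compound addition differing from the mean of all tested samples at 99.7% confidence, mostly higher but some lower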;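 further: thallium influx through GIRK channels coupled to M4 in HEK293 cells with BTC-AM dye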). To be noted: at 10 µM, actives lie on both sides. A digest of the protocol:
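Assay system: HEK293 cells with M4 receptor and GIRK channels / Controls: carbachol and DMSO controls / Schedule: 1 h dye loading, 2 min kinetic read / Technique: kinetic fluorescence with BTC-AM dye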

The nature of experiment [7]: inhibitors of Sendai virus-induced IRF3 signaling, primary screen, TLR/RLR signaling modifier project, cell-based, Sendai virus stimulus, luciferase, 10K MLSCN set (AID 602276;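 active means inhibition at or above 50% at 10 µM; inactive means inhibition below 50%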;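 further: firefly luciferase from ISG56 promoter only with Renilla not read in this screen; 0% = Sendai virus plus DMSO and 100% = medium plus DMSO without virus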). To be noted: HEK293 RL24 IRF3 luciferase reporter, at 10 µM, stronger effect = higher value.
Experiment [8] can be described thus: inhibitors of poly I:C-induced TLR3 signaling, primary screen, cell-based, poly I:C stimulus, luciferase, 10K MLSCN set (AID 602277;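 active means inhibition of the reporter signal at or above 50%; inactive means inhibition below 50%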). The note with it: HEK293-TLR3 RL24 IRF3 luciferase reporter, at 10 µM, stronger effect = higher value.

Sequence of Muscarinic acetylcholine receptor M4 (Homo sapiens) (P08173 whole entry, looked up): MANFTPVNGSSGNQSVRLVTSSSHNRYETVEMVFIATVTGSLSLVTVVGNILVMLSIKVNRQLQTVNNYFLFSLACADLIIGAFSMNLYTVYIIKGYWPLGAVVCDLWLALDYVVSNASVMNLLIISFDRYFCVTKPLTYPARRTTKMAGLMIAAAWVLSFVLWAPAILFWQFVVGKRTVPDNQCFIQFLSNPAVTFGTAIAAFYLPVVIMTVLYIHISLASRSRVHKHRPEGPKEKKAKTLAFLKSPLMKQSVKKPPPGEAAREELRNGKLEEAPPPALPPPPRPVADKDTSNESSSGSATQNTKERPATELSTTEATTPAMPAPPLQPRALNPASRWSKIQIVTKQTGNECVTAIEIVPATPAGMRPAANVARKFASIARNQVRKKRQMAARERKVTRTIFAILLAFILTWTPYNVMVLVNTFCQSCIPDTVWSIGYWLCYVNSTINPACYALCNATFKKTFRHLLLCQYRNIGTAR
Sequence of Voltage-gated potassium channel subunit beta-2 (Rattus norvegicus) (P62483 whole entry, looked up): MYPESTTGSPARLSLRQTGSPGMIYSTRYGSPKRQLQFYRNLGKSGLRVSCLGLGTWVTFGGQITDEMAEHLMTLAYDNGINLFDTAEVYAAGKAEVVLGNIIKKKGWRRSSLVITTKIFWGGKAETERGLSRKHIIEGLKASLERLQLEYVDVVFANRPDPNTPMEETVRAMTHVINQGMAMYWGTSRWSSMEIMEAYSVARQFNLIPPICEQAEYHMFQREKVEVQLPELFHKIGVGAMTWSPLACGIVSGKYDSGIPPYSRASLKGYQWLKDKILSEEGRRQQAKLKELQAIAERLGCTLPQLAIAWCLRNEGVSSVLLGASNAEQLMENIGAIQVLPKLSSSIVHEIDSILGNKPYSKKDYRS

`CCN(CC)S(=O)(=O)c1ccc2oc(C(=O)O)c(C)c2c1`: in experiment [1], the cell count was determined as 335. For the same molecule, the inhibition in experiment [1] was 12.8% (inactive); in experiment [3], -89.3% (inactive); in experiment [7] it was 5.96% (inactive); in experiment [8] it was 11.9% (inactive). For the same molecule, in experiment [2], the inhibition of aggregation is 39.6% (inactive). The nuclei count was determined as 85.6% in experiment [2] and 104% in experiment [3]. For the same molecule, the fluorescence slope in experiment [4] is -0.473 (inactive); in experiment [6], 0.00522 (inactive). For the same molecule, the NADPH fluorescence slope in experiment [5] is 0.000115 (inactive).
With `CCn1c2ccccc2c2cc(NC(=O)CSc3nnc(C4CC4)n3Cc3ccco3)ccc21`, the cell count in experiment [1] worked out at 488. Further, the inhibition in experiment [1] was 6.3% (inactive); in experiment [3], 36.4% (inactive); in experiment [7], 12.7% (inactive); in experiment [8], 17.6% (inactive). In experiment [2], the inhibition of aggregation is 2.5% (inactive). The nuclei count in experiment [2] and in experiment [3] was 94.6% in each case. Besides, the fluorescence slope was -0.461 (inactive) in experiment [4] and 0.00526 (inactive) in experiment [6]. Besides, in experiment [5], the NADPH fluorescence slope is 2.1e-05 (inactive).
Regarding `Cc1ccc(C)c(NC(=O)C2CCC(C)(C(=O)O)C2(C)C)c1` (stereo not drawn), the cell count in experiment [1] stood at 352. Besides, the inhibition was -2.5% (inactive) in experiment [1], -105% (inactive) in experiment [3], 15.8% (inactive) in experiment [7] and 30.8% (inactive) in experiment [8]. Moreover, the inhibition of aggregation in experiment [2] is 6% (inactive). For the same molecule, the nuclei count in experiment [2] stood at 98%; in experiment [3], 124%. Further, the fluorescence slope was -0.603 (inactive) in experiment [4] and 0.00734 (inactive) in experiment [6]. In addition, the NADPH fluorescence slope in experiment [5] is 2.7e-06 (inactive).
For `CCOC(=O)CC(NS(=O)(=O)c1ccc(NC(C)=O)cc1)c1ccc(OCC)cc1` (stereo not drawn), the cell count in experiment [1] turned out to be 376. The inhibition was 9.9% (inactive) in experiment [1], -101% (inactive) in experiment [3], 14% (inactive) in experiment [7] and 17.3% (inactive) in experiment [8]. Further, the inhibition of aggregation in experiment [2] was -7.9% (inactive). In addition, the nuclei count came to 95.7% in experiment [2] and 126% in experiment [3]. Besides, the fluorescence slope in experiment [4] was -0.588 (inactive); in experiment [6] it was 0.00588 (inactive). Also, the NADPH fluorescence slope in experiment [5] is 3.6e-06 (inactive).
For the molecule `CCCCOc1ccc(-c2nnn(CC(=O)Nc3ncc(CC(=O)OCC)s3)n2)cc1`, the cell count in experiment [1] worked out at 613. The inhibition is 36.4% (active) in experiment [1], -79% (inactive) in experiment [3], 13.5% (inactive) in experiment [7] and 23.8% (inactive) in experiment [8]. Besides, in experiment [2], the inhibition of aggregation is 18.6% (inactive). Further, the nuclei count is 108% in experiment [2] and 79.4% in experiment [3]. In addition, the fluorescence slope in experiment [4] is -0.4 (inactive); in experiment [6], 0.00855 (inactive). Also, the NADPH fluorescence slope in experiment [5] was 6.8e-06 (inactive).
Take `O=c1c2c3nc4ccccc4nc3n(CC3CCCO3)c2ncn1CCc1ccccc1` (stereo not drawn): the cell count in experiment [1] worked out at 440. Also, the inhibition in experiment [1] is -3.2% (inactive); in experiment [3], -90.8% (inactive); in experiment [7] it was 12.8% (inactive); in experiment [8] it was 19.1% (inactive). For the same molecule, the inhibition of aggregation in experiment [2] is -0.4% (inactive). For the same molecule, the results for the nuclei count in experiment [2] and in experiment [3] were 116% and 107%, respectively. The fluorescence slope is -0.378 (inactive) in experiment [4] and 0.00514 (inactive) in experiment [6]. The NADPH fluorescence slope in experiment [5] is -1.1e-05 (inactive).
Regarding `CCOC(=O)N1CCN(C(=O)c2ccc(N3C(=O)CCC3=O)cc2)CC1`, the cell count in experiment [1] was 503. For the same molecule, the inhibition in experiment [1] was -1.2% (inactive); in experiment [3], 15.8% (inactive); in experiment [7], -5.15% (inactive); in experiment [8], 18.1% (inactive). For the same molecule, the inhibition of aggregation in experiment [2] is 0.2% (inactive). The nuclei count in experiment [2] is 108%; in experiment [3], 68.3%. Also, the fluorescence slope in experiment [4] is -0.266 (inactive); in experiment [6] it was 0.00679 (inactive). Moreover, in experiment [5], the NADPH fluorescence slope was -2.7e-05 (inactive).
As for `Cc1ccc(-c2nnn(CC(=O)NC3CC4CCC3C4)n2)cc1` (stereo not drawn), the cell count in experiment [1] came out at 239. The inhibition in experiment [1] was -5% (inactive); in experiment [3], 3.6% (inactive); in experiment [7], 7.26% (inactive); in experiment [8] it was -0.548% (inactive). The inhibition of aggregation in experiment [2] was 15.8% (inactive). Further, the nuclei count stood at 77.6% in experiment [2] and 102% in experiment [3]. Besides, the figures for the fluorescence slope in experiment [4] and in experiment [6] were -0.563 (inactive) and 0.00799 (inactive), respectively. Also, the NADPH fluorescence slope in experiment [5] is -4.4e-05 (inactive).
